Experimental data: ChEMBL document CHEMBL4414620, “Structurally Modified Cyclopenta[b]benzofuran Analogues Isolated from Aglaia perviridis” (J Nat Prod, 2019)
pIC50: −log10 of the molar value.

Assays:
HT-29 = assay: Antiproliferative activity against human HT-29 cells incubated for 72 hrs by SRB assay; assay type: functional, cell-based; settings: HT-29, 72 h
In short: (§1)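 Purified isolates were screened for cytotoxicity against HT-29 and PC-3 human cancer cells, with paclitaxel as the positive control for both lines.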

PC-3 = assay: Antiproliferative activity against human PC3 cells incubated for 72 hrs by SRB assay; assay type: functional, cell-based; settings: PC-3, 72 h; in short: as §1

## COc1ccc([C@@]23Oc4cc5c(c(OC)c4[C@]2(O)[C@H](O)[C@H](C(N)=O)[C@H]3c2ccccc2)[C@@H]2OC[C@H]([C@H](O)CO)O[C@@H]2O5)cc1
HT-29
  pIC50: < 5.00
PC-3
  pIC50: < 5.00

## COc1ccc([C@@]23Oc4cc(O[C@@H]5O[C@@H]([C@@H](O)CO)COC5O)cc(OC)c4[C@]2(O)[C@H](O)[C@H](C(N)=O)[C@H]3c2ccccc2)cc1 (mixture of isomers)
HT-29
  pIC50: 5.64
PC-3
  pIC50: 5.64

## COc1ccc([C@@]23Oc4cc5c(c(OC)c4[C@]2(O)[C@H](O)[C@H](C(N)=O)[C@H]3c2ccccc2)[C@H]2OC[C@H]([C@@H](O)CO)O[C@H]2O5)cc1
HT-29
  pIC50: < 5.00
PC-3
  pIC50: < 5.00

## COc1ccc([C@@]23Oc4cc5c(c(OC)c4[C@]2(O)[C@H](O)[C@H](C(N)=O)[C@H]3c2ccccc2)[C@@H]2OC[C@H]([C@@H](O)CO)O[C@@H]2O5)cc1
HT-29
  pIC50: < 5.00
PC-3
  pIC50: < 5.00

## COc1ccc([C@@]23Oc4cc5c(c(OC)c4[C@]2(O)[C@H](O)[C@H](C(N)=O)[C@H]3c2ccccc2)[C@H]2OC[C@H]([C@H](O)CO)O[C@H]2O5)cc1
HT-29
  pIC50: < 5.00
PC-3
  pIC50: < 5.00
